Screens (PubChem BioAssay)
A selection: hits, their analogues and other compounds. The true share with any hit is near 3.8%.
MC4R ag barr: human MC4R agonism via beta-arrestin. P32245. U2OS MC4R beta-arrestin complementation, luminescence; percent of melanotan II response, DMSO zero. activation, % at 8.9 µM. hit rate 0.98% among 360,000. AID 540308;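 active = activation above a per-plate cutoff, the mean activation of sample wells on that plate plus 3 SD, cut at about 8% in these data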
MC4R antag cAMP: human MC4R antagonism in cAMP assay; P32245; MC4R-expressing cells, MTII-stimulated cAMP, LANCE TR-FRET; inhibition, % at 6.5 µM; hit rate 0.48% among 360,000; AID 540295;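 active = inhibition above its plate's cutoff, the mean of tested wells on that plate plus 3 SD, cut at about 29% in these data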;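 note: 0% = Melanotan II alone and 100% = Melanotan II plus saturating MCL0020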
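Material: U2OS-MC4R stable cell line | Reagent: Melanotan II challenge after compound preincubation | Doses: One concentration, 6.5 µM nominal | Incubation: 30-min compound preincubation, 1-h Melanotan II challenge, 1-h detection, room temperature | Signal: TR-FRET cAMP assay | Replicates: One well per compound, no replicates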
TMEM16A inh: mouse TMEM16A channel inhibition, primary screen; normalized B-score (activity score, 25-100; higher = stronger inhibition) at 10 µM; HEK293 TMEM16A/YFP iodide influx fluorescence, ionomycin; hit rate 1.2% among 310,000; Q8BHY3;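 active = ratio plate-corrected score three or more library SD toward inhibition, starting fluorescence score within five deviations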;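 note: score derived from kinetic fluorescence span divided by baseline fluorescence per well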
Target sequence (Q8BHY3 whole entry, looked up): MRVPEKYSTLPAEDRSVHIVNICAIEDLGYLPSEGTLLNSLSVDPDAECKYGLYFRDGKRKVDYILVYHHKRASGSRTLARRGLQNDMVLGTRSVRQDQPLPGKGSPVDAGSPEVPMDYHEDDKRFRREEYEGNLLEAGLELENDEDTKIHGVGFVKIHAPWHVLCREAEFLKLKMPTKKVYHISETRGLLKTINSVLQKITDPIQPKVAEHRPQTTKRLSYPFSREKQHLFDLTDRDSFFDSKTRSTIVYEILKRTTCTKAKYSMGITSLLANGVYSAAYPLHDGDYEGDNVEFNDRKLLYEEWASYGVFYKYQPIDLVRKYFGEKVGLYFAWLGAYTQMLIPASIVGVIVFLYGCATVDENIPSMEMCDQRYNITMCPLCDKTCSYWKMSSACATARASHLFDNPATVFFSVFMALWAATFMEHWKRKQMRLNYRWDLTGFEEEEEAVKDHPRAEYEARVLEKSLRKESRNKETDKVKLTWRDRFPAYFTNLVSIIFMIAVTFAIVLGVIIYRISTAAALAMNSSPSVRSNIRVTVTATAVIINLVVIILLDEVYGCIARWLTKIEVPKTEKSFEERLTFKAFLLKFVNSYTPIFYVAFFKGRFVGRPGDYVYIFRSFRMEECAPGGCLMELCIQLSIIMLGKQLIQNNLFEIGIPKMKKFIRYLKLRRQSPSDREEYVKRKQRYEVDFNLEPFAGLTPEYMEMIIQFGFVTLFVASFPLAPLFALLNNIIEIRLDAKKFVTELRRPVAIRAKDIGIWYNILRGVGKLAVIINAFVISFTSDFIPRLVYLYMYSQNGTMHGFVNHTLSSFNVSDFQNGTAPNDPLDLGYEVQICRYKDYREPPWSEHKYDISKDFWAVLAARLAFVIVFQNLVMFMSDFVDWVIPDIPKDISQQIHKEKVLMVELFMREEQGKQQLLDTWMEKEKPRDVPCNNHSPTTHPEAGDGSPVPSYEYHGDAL
Beta cell apopt: beta cell apoptosis inhibition; AID 435005; INS-1E cytokine-induced death, ATP luminescence, 48 h; percent of positive-control rescue, neutral wells zero; hit rate 0.8% among 300,000; protection from apoptosis, % (concentration not given with the values);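 active = Every replicate reaches about 75%, or at least half do and their mean reaches it too, limit read from the data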;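 note: 0% = cytokine-treated negative control wells and 100% = positive control rescue; higher means more ATP so stronger rescue from cytokine killing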
TMEM16A act: activates or potentiates the mouse TMEM16A chloride channel. HEK293 TMEM16A/YFP-H148Q/I152L, iodide quench fluorescence; stronger effect = lower value. AID 623877. B-score at 10 µM. hit rate 0.3% among 340,000;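 active = fluorescence-ratio B-score plate-corrected deviation score at least 3 library SD below zero, with starting fluorescence score within 5 deviations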;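 note: channel opened by trigger with iodide after compound preincubation; score built on the fluorescence ratio of max minus min over baseline; more negative score means more quench and so TMEM16A activation or potentiation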
CSC inhib: cancer stem cell inhibition. hit rate 1.1% among 300,000. inhibition, % at 7.5 µM. cancer stem cell-like cells viability, luminescence. AID 2717; in the data active = inhibition above about 75%; tested in HMLE shEcad cells
Active calls of the source: *; i = inactive; . = not tested or not shown.

SMILES	MC4R ag barr	MC4R antag cAMP	TMEM16A inh	Beta cell apopt	TMEM16A act	CSC inhib
Cc1ccc(-c2nc(Nc3ccc(N4CCOCC4)cc3)c3ccccc3n2)cc1	-3.1	-0.7	i	2.2	i	89.7*
NC(=O)c1ccc(NCC2CCCO2)c([N+](=O)[O-])c1 (stereo unspecified)	2.6	-6.4	i	-1.7	i	-4.4
Cc1ccc(C(=O)Nc2ccncc2)cc1[N+](=O)[O-]	-2.5	7.2	i	6.3	i	-12.7
COCCNC(=O)C1(C)CCCN(Cc2cc(C(F)(F)F)ccc2Cl)C1 (stereo unspecified)	-2.4	-3.0	.	.	.	.
FC(F)Sc1ccc(NC(=S)NC2CCCCC2)cc1	-0.2	3.0	i	0.9	i	14.2
O=C(COC(=O)c1ccc2ccccc2n1)NC1CCCCC1	-2.3	-1.4	.	.	i	.
CN(C)CCCNS(=O)(=O)c1ccc(-n2nnc3ccccc32)c([N+](=O)[O-])c1	-0.1	8.0	i	-1.0	i	40.6
CCCOc1ccc(C(=O)N2CCN(c3ccc(N)cc3Cl)CC2)cc1	1.1	10.6	i	4.1	i	76.3*
COc1ccc(OCC(=O)OCC(=O)NC2CCCCC2C)cc1 (stereo unspecified)	0.1	20.9	.	-7.1	i	.
Cc1[nH]n(-c2ccccc2)c(=O)c1/C=N/N1CCOCC1	-2.8	-2.8	i	3.3	-7.38*	13.7
CN1CCC(N(C)C(=O)c2cc(S(=O)(=O)N(C)c3ccccc3)ccc2Cl)CC1	1.3	11.2	.	-1.7	i	-15.0
COc1ccccc1-c1cc(C(=O)NC2CCCC2)no1	0.5	3.8	i	4.1	i	-5.4
c1cn2c(NC3CCCCC3)c(-c3ccc(SC4CCCCC4)cc3)nc2cn1	-1.6	4.3	i	0.4	i	125.9*
COc1ccc(CCC(=O)N/N=C/c2ccc3c(c2)OCO3)cc1	-2.3	-3.8	i	0.8	i	-7.7
O=C(COc1ccccc1)Nc1cccc(-c2nc3cc4ccccc4cc3[nH]2)c1	3.8	18.7	i	33.5	i	88.2*
O=C(CN1CCCCC1)Nc1cc(Cl)ccc1Oc1ccccc1	0.9	10.8	100*	-4.4	i	71.8
FC(F)(F)c1ccc(N2CCN(Cc3ccc4c(c3)OCO4)CC2)nc1	9.2*	2.4	i	-1.8	i	30.8
O=S(CC(O)COCc1ccc(Cl)cc1)c1ccccn1 (stereo unspecified)	1.6	11.7	i	0.6	-8.1*	-17.9
Cc1cnc(C(=O)OCC(=O)NCc2ccc(Cl)cc2)cn1	-0.1	17.1	.	-1.5	i	7.0
Nc1ccccc1N=Cc1ccc(-c2cccc(Cl)c2)o1	6.5	22.7	i	7.6	i	76.6*
CC(Nc1ncnc2ccccc12)c1ccccc1 (stereo unspecified)	-2.3	-1.4	i	95.7*	i	22.0
CCN(CC)S(=O)(=O)c1ccc(N/N=C/c2ccc(O)cc2O)nc1	-2.6	-25.4	i	66.4	i	112.0*
CC(CN1CCOCC1)OC(=O)c1cccc(Cl)c1 (stereo unspecified)	-1.6	2.5	i	.	i	-1.9
CCC(=O)Nc1ccc(NC(=O)CSc2nnnn2Cc2ccccc2)cc1C	0.6	4.7	.	.	i	.
O=C(CN1CCN(S(=O)(=O)c2ccc(Cl)cc2)CC1)NCc1cccs1	-0.7	-5.3	i	-7.7	i	-5.0
SMILES	MC4R ag barr	MC4R antag cAMP	TMEM16A inh	Beta cell apopt	TMEM16A act	CSC inhib
COc1cccc(NC(=O)CN(C)C(=O)c2c(C)noc2C)c1	-1.3	1.0	.	-7.3	i	.
Cc1cc(N2CCOCC2)nc2ccc(NC(=S)NCCC(C)C)cc12	-1.5	3.5	i	14.8	i	49.1
COc1cc(O)c(C(=O)O)c(CCc2ccccc2)c1	-3.3	-0.6	.	.	.	.
CC1CCC(NC(=O)Cn2cnc3sccc3c2=O)CC1 (stereo unspecified)	-0.2	14.7	.	-3.7	-4.82*	6.7
CCOC(=O)c1oc2ccccc2c1COC(=O)C(C)NC(=O)c1ccco1 (stereo unspecified)	-0.9	-3.2	.	1.1	i	-0.4
COc1ccc(-c2sc3ccccc3c2/C=C/c2ccc(N)cc2)cc1	-1.3	5.5	.	0.2	i	96.8*
Cc1ccccc1Oc1cc(NC(=O)CCCn2nc(C)c([N+](=O)[O-])c2C)cc([N+](=O)[O-])c1	4.5	3.4	i	105.1*	i	25.6
